# High-throughput results from PubChem BioAssay.
# This excerpt belongs to a sample that is enriched for hits.
# Calb biofilm kill = mixtures killing C. albicans biofilm; 120,000 compounds, 0.02% hits; C. albicans biofilm persisters + clotrimazole, fluorescence viability; primary screen in compound mixtures of four per well; inhibition, % at 7.6 µM;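 active means inhibition above 30.3% in the primary screen of four-compound pools, then above 30% when the compound was retested; inconclusive means passed the primary limit but could not be retested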;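 further: compounds exposed to preformed 24 h biofilms for 48 h; 0% = untreated biofilm control and 100% = clotrimazole plus chlorhexidine kill blank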
#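 Test system: C. albicans CAF4-2 wild-type biofilms; buffer or medium: RPMI/MOPS medium, pH 7.0; schedule: 24 h biofilm formation, then 48 h compound exposure, 37 °C; detection: Alamar Blue fluorescence; measure: percent inhibition of biofilm viability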
# ROMK mod = modulators of human ROMK potassium channel | AID 1918 | B-score at 10 µM | Tet-inducible ROMK, thallium flux fluorescence; actives lie on both sides | P48048 | 130,000 compounds, 2% hits;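 active means signal ratio slope over the read window, or its plate-corrected B-score, at least 3 SD from the plate mean, either direction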;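 further: B-score of the F/F0 ratio slope over 7 to 12 s after thallium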
# Target sequence (P48048 whole entry, looked up): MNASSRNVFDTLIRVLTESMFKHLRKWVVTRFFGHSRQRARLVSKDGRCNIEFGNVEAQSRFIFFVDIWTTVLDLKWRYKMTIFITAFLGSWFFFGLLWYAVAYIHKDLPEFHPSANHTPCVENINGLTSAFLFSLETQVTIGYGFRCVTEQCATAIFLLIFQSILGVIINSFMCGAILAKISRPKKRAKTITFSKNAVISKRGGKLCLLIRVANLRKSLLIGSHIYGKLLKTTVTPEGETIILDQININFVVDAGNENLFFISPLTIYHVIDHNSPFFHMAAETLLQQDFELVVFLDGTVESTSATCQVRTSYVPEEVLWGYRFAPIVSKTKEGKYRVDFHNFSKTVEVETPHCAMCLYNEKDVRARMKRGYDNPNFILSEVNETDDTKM
# Pf gamet viab = P. falciparum stage V gametocyte viability inhibition | P. falciparum stage V gametocytes, ATP luminescence, 24 h | inhibition, % at 10.9 µM | 150,000 compounds, 0.065% hits;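 active means inhibition above the mean plus 3 SD of compounds within the control limits, set per campaign, cut at about 38% in these data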;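 further: 0% = DMSO wells and 100% = medium only without gametocytes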
# ROMK retest = human ROMK channel modulation, retest confirmation | shares compounds with ROMK mod | ROMK thallium flux, fluorescence ratio; hits give low values | normalized thallium flux (F/F0 slope) at 10 µM | 3,000 compounds, 54% hits;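 active means Flux at 10 µM at least 3 SD below or above vehicle control mean in one or both replicates; inconclusive means no clear call, values can overlap the other calls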
# Starred values were filed as active, the others as inactive; ? = inconclusive; nt = no result given.
SMILES,Calb biofilm kill,ROMK mod,Pf gamet viab,ROMK retest
CC(=O)Nc1ccc(C(=O)Nc2ccc(S(=O)(=O)N3CCOCC3)cc2)cc1,nt,nt,20.5,nt
CCC(c1nnnn1Cc1ccc(F)cc1)N1CCN(C)CC1 (stereo not drawn),7.3,0.94,nt,nt
Cc1ccccc1Nc1nc(N)nc(CN(C)Cc2ccccc2Cl)n1,13.0,-0.106,-6.6,nt
CCCCN1C(=O)c2ccc(C(=O)NCCN3C(=O)S/C(=C\c4cccnc4)C3=O)cc2C1=O,9.1,0.106,-6.8,nt
N#Cc1ccc(/C=C/C(=O)c2cccnc2)cc1,-0.3,-3.33*,-7.3,0.0453*
CC(=O)Nc1ccc(S(=O)(=O)N2c3ccccc3C(C)=CC2(C)C)cc1,10.0,2.11*,11.9,0.0862
COc1ccccc1CNC(=O)CSCc1cnn(-c2ccccc2)c1-n1cccc1,nt,nt,-5.5,nt
COc1cccc(NC(=S)N(CCCN2CCCC(C)C2)Cc2cccs2)c1 (stereo not drawn),6.6,-1.93,25.0,nt
C=CCN1C(=O)SC(Cc2cccc(OC)c2O)C1=O (stereo not drawn),10.2,-0.908,nt,nt
O=C(N/N=C/c1ccco1)C(O)c1ccccc1 (stereo not drawn),11.8,-0.246,17.4,nt
O=C(NCCc1ccccc1)c1c(O)c2ccccc2[nH]c1=O,nt,nt,0.7,nt
O=C(CN1C(=O)C2C3c4ccccc4C(c4ccccc43)C2C1=O)Nc1cccc(C(=O)O)c1 (stereo not drawn),4.4,0.0307,9.6,nt
CC(C)OC(=O)/C(C#N)=C\c1cccnc1,24.0,-0.0152,-35.9,nt
CC1(C)CC(=O)c2cc(NC(=O)c3ccc(F)cc3)c(=O)oc2C1,6.8,0.724,nt,nt
CCOc1ccc(NC(=O)CCN2CCN(S(=O)(=O)c3cc(Cl)ccc3OC)CC2)cc1,nt,-2.41*,15.7,0.0616*
CC(=O)Nc1ccc(S(=O)(=O)N2CCN(Cc3nc4sc(C)c(C)c4c(=O)[nH]3)CC2)cc1,12.6,nt,-9.1,0.0738
COC(=O)C1=C(C(=O)OC)[C@@H]2N(Cc3ccccc3)c3ccccc3[C@@]23C[C@@H](C(=O)OC)N(C(=O)CC(C)C)C3=N1,12.7,nt,nt,?
C=CCN1C=CC(=CC=C(C#N)C#N)C=C1,16.2,-7.46*,5.7,0.0336*
COc1ccc(OCCOC(=O)c2nc3nccc(C)n3n2)cc1,3.9,0.421,-9.4,nt
COc1ccc(C(=O)NCCN2CCOCC2)c(OC)c1OC,7.8,0.924,-7.8,nt
Cn1c(N)c(C(=O)COC(=O)CSc2ccc(Cl)cc2)c(=O)n(C)c1=O,3.8,1.51,-5.5,nt
O=C(NCc1cccnc1)c1ccccc1NS(=O)(=O)c1ccc(F)cc1F,-0.4,nt,1.5,nt
O=C(O)CCC(NC(=O)C1CCCN1C(=O)OCc1ccccc1)C(=O)O (stereo not drawn),63.4,1.47*,1.3,0.0842
N=C(N)SCc1cn(-c2ccccc2)nc1-c1ccc(Br)cc1,10.9,-2.13*,22.7,0.0548*
CCOC(=O)N1CCN(Cc2cn[nH]c2-c2cc3ccccc3o2)CC1,26.6,-0.51,1.2,nt
SMILES,Calb biofilm kill,ROMK mod,Pf gamet viab,ROMK retest
CN1C(c2ccccc2)=NO[C@]1(C)c1ccccc1,nt,nt,-8.0,nt
N#C/C(=C\c1cccs1)C(=O)c1ccccc1Cl,20.1,nt,-8.8,0.0517*
CCOc1ccc2oc(C(=O)O)c(C)c2c1,17.6,nt,-4.0,nt
CCc1cc2c(NCC(=O)O)ncnc2s1,nt,nt,-9.3,nt
CC(C)(C)c1cc(NS(=O)(=O)c2cccs2)no1,nt,nt,13.6,nt
CCOC(=O)C1(CC2CCCCO2)CCN(S(=O)(=O)c2cccc(F)c2)CC1 (stereo not drawn),7.4,-0.904,-14.7,nt
O=C1CNC(=S)N1c1nc2ccccc2s1,13.0,0.0547,20.6,nt
Cc1cc(C)nc(NC(=O)CSc2nccc(C)n2)n1,0.6,2.84*,1.7,0.0794
Cc1ccc2cc(C=O)c(Cl)nc2c1,13.1,3.68*,-14.9,0.0834
CC1(C)Cc2c(C#N)c(SCC(=O)O)nc(N3CCOCC3)c2CO1,nt,nt,-11.3,nt
O=C(NC1CCCCCC1)c1cc(S(=O)(=O)N2CCCCC2)ccc1N1CCOCC1,10.3,-3.23*,nt,0.0611*
OC(COC(c1ccc(Cl)cc1)c1ccc(Cl)cc1)CN1CCc2ccccc2C1 (stereo not drawn),15.3,-1.48,-11.1,nt
CCc1ccc(/C(C)=N/NC(=O)c2ccccn2)cc1,9.1,0.572,-18.8,nt
CCOC(=O)N1CCN(C(=S)Nc2cc(OC)c(OC)cc2C(=O)OC)CC1,nt,-0.0937,1.4,nt
